From ChEMBL document CHEMBL1157336, “Bisabolane sesquiterpenes from the roots of Ligularia cymbulifera” (2006)

Key:
Format in all cases: functional
Escherichia coli = assay: Antibacterial activity against Escherichia coli ATCC 25922 after 24 hrs by broth microdilution assay; conditions: ATCC 25922, 24 h
Procedure, shortened: (§1)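 Broth microdilution MIC in Mueller-Hinton broth; serial doubling dilutions over 0.0024-1.25 mg/mL. Overnight broth cultures, inoculum adjusted to 2 × 10^6 cfu/mL final per well. Incubated at 37 °C for 24 h. MIC read as the lowest concentration without visible growth (no turbidity). Duplicate wells, repeated twice; levofloxacin as positive control.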

Staphylococcus aureus [1] = assay: Antibacterial activity against Staphylococcus aureus ATCC 25923 after 24 hrs by broth microdilution assay; conditions: ATCC 25923, 24 h; procedure, shortened: as §1
Staphylococcus aureus [2] = assay: Antibacterial activity against methicillin-resistant Staphylococcus aureus isolate after 24 hrs by broth microdilution assay
Procedure, shortened: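 Clinical MRSA isolate; broth microdilution in Mueller-Hinton broth, twofold serial dilutions over 0.0024-1.25 mg/mL, final inoculum 2 × 10^6 cfu/mL from overnight broth culture; 37 °C, 24 h. MIC taken as lowest concentration without visible turbidity. Duplicate wells, repeated twice; levofloxacin positive control.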

Candida albicans = assay: Antifungal activity against Candida albicans after 48 hrs by broth microdilution assay
Procedure, shortened: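 Yeast tested by broth microdilution in Mueller-Hinton broth; samples serially doubled over 0.0024-1.25 mg/mL. Inoculum from overnight broth culture, final 2 × 10^6 cfu/mL per well. Plates held at 30 °C for 48 h. MIC taken as the lowest concentration showing no turbidity. Duplicate, repeated twice; fluconazole positive control.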

Measured: MIC

C=C(C(CC(O)C(C)(C)O)OC(=O)/C(C)=C\C)[C@H]1C[C@H]2O[C@@]2(C)C(=O)[C@@H]1OC(=O)/C(C)=C\C (some centres not stated)
> 62.5 µg/mL: all assays above

C=C(C(CC1OC1(C)C)OC(=O)/C(C)=C\C)[C@H]1C[C@H](Cl)[C@@](C)(O)[C@@H](O)[C@H]1OC(=O)/C(C)=C\C (some centres not stated)
> 62.5 µg/mL: all assays above

C=C(C(CC1OC1(C)C)OC(=O)/C(C)=C\C)[C@H]1C[C@H]2O[C@@]2(C)[C@@H](OC(=O)/C(C)=C\C)[C@H]1OC(=O)/C(C)=C\C (some centres not stated)
> 62.5 µg/mL: all assays above

C=C(C(CC1OC1(C)C)OC(=O)/C(C)=C\C)[C@H]1C[C@H]2O[C@@]2(C)[C@H](OC(=O)/C(C)=C\C)[C@@H]1O (some centres not stated)
> 62.5 µg/mL: all assays above

C=C(C(CC1OC1(C)C)OC(=O)/C(C)=C\C)[C@H]1C[C@H](OC(=O)/C(C)=C\C)[C@@](C)(O)[C@@H](OC(=O)/C(C)=C\C)[C@H]1O (some centres not stated)
> 62.5 µg/mL: all assays above

C=C(C(CC(O)C(C)(C)O)OC(=O)/C(C)=C\C)[C@H]1C[C@H]2O[C@@]2(C)[C@@H](O)[C@H]1OC(=O)/C(C)=C\C (some centres not stated)
> 62.5 µg/mL: all assays above

C=C(C(CC1OC1(C)C)OC(=O)/C(C)=C\C)[C@H]1C[C@H]2O[C@@]2(C)C[C@H]1OC(=O)/C(C)=C\C (some centres not stated)
> 62.5 µg/mL: all assays above

C=C(C(CC1OC1(C)C)OC(=O)/C(C)=C\C)[C@H]1C[C@@H]2O[C@]2(C)[C@@H](OC(=O)/C(C)=C\C)[C@@H]1O (some centres not stated)
> 62.5 µg/mL: all assays above
